For ten compounds, Activity results are on record in ChEMBL document CHEMBL1148955, “Chemical constituents from the Colombian medicinal plant Maytenus laevis” (2004).

Calls of active or inactive are those of the source. The calls are words filed in the database; no cut-off is given here. Bounds are passed on as bounds.

In assay [1] the test system is PBMC. Description: Induction of IL4 production in human PBMC at 1 ug/ml after 48 hrs by ELISA. Format: functional, cell-based. The procedure, abridged: (§1)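 PBMCs were isolated from heparinized venous blood by Ficoll-Hypaque density gradient centrifugation. Cells were cultured at 1 × 10^6/mL in RPMI 1640 with 10% fetal calf serum, with or without compound at 1 or 10 µg/mL, for 48 h at 37 °C. Cytokines in the culture supernatants were measured by commercial ELISA kits.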
A general note: ELISA stands for enzyme-linked immunosorbent assay.

In assay [2] the test system is PBMC. Description: Induction of IL12 production in human PBMC at 10 ug/ml after 48 hrs by ELISA. Format: functional. The procedure, abridged:
as §1

Assay [3] concerns PBMC. As to the kind of experiment: Induction of TNFalpha production in human PBMC at 1 ug/ml after 48 hrs by ELISA. Format: functional. The procedure, abridged:
as §1

Assay [4] relates to PBMC. Description: Induction of IL6 production in human PBMC at 1 ug/ml after 48 hrs by ELISA. The class given is functional. The procedure, abridged: as §1
Assay [5] relates to PBMC. As to the kind of experiment: Induction of IL6 production in human PBMC at 10 ug/ml after 48 hrs by ELISA. The class given is functional. Summed up:
as §1

For assay [6], the system named is PBMC. As to the kind of experiment: Induction of IFN-gamma production in human PBMC at 1 ug/ml after 48 hrs by ELISA. Format: functional, cell-based. The procedure, abridged:
as §1

Assay [7] concerns PBMC. Description: Induction of IL10 production in human PBMC at 10 ug/ml after 48 hrs by ELISA. Format: functional, cell-based. Summed up: as §1
The subject of assay [8] is PBMC. As to the kind of experiment: Induction of IL12 production in human PBMC at 1 ug/ml after 48 hrs by ELISA. The class given is functional. Summed up: as §1
Assay [9] concerns PBMC. As to the kind of experiment: Induction of IFN-gamma production in human PBMC at 10 ug/ml after 48 hrs by ELISA. Format: functional, cell-based. The procedure, abridged:
as §1

Assay [10] concerns PBMC. As to the kind of experiment: Induction of TNFalpha production in human PBMC at 10 ug/ml after 48 hrs by ELISA. Format: functional. Summed up: as §1
Assay [11] has as its system PBMC. As to the kind of experiment: Induction of IL4 production in human PBMC at 10 ug/ml after 48 hrs by ELISA. The class given is functional, cell-based. Summed up:
as §1

The test system of assay [12] is PBMC. As to the kind of experiment: Induction of IL10 production in human PBMC at 1 ug/ml after 48 hrs by ELISA. Format: functional, cell-based. Summed up:
as §1

In the case of `CC1(C)[C@H](O)CC[C@]2(C)[C@H]3CC=C4[C@@H]5C[C@@]6(C)C[C@H](OC6=O)[C@]5(C)CC[C@@]4(C)[C@]3(C)CC[C@@H]12` [ABRUSLACTONE A], the result in the assay on PBMC [1], in the assay with PBMC [6], in the assay on PBMC [7], with PBMC [9], in the assay with PBMC [11] and with PBMC [12] was inactive. For the same compound, the Activity was 28.3 pg/mL in the assay with PBMC [2]; under 7.8 pg/mL in the assay with PBMC [3]; 22.5 pg/mL with PBMC [4]; 777.2 pg/mL in the assay on PBMC [5]; under 7.8 pg/mL in the assay with PBMC [8]; 22.7 pg/mL in the assay on PBMC [10].
For the compound `COc1ccc([C@H]2Oc3cc(O)cc(O)c3C[C@H]2O)cc1OC`, the outcome with PBMC [1], in the assay on PBMC [6], in the assay on PBMC [7], in the assay on PBMC [9], in the assay with PBMC [11] and in the assay with PBMC [12] was inactive. In addition, the Activity was under 7.8 pg/mL in the assay on PBMC [2]; under 7.8 pg/mL in the assay with PBMC [3]; 473.4 pg/mL in the assay on PBMC [4]; 198.6 pg/mL in the assay on PBMC [5]; under 7.8 pg/mL in the assay with PBMC [8]; under 7.8 pg/mL with PBMC [10].
For `CC1(C)C(=O)CC[C@]2(C)[C@H]3CC=C4[C@@H]5C[C@]6(C)C[C@@H](OC6=O)[C@]5(C)CC[C@@]4(C)[C@]3(C)CC[C@@H]12` [WILFORLIDE B], the outcome in the assay on PBMC [1], in the assay with PBMC [6], in the assay on PBMC [7], in the assay on PBMC [9], in the assay with PBMC [11] and in the assay with PBMC [12] was inactive. For the same compound, the Activity in the assay on PBMC [2] is under 7.8 pg/mL; with PBMC [3] it was under 7.8 pg/mL; in the assay with PBMC [4] it was 1477.6 pg/mL; in the assay with PBMC [5] it was 451.1 pg/mL; in the assay with PBMC [8] it was under 7.8 pg/mL; in the assay on PBMC [10], under 7.8 pg/mL.
Take `CC1(C)[C@H](O)CC[C@]2(C)[C@H]3CC=C4[C@@H]5C[C@](C)(C(=O)O)C[C@H](O)[C@]5(C)CC[C@@]4(C)[C@]3(C)CC[C@@H]12` [TRIPTOCALLIC ACID D]: the outcome with PBMC [1], in the assay with PBMC [6], with PBMC [7], with PBMC [9], with PBMC [11] and in the assay with PBMC [12] was inactive. The Activity was under 7.8 pg/mL in the assay on PBMC [2]; under 7.8 pg/mL in the assay on PBMC [3]; 793.2 pg/mL in the assay on PBMC [4]; under 7.8 pg/mL in the assay with PBMC [5]; under 7.8 pg/mL in the assay on PBMC [8]; under 7.8 pg/mL in the assay on PBMC [10].
Regarding `CC(C)c1cc2c(cc1O)[C@@]1(C)CCC[C@](C)(C(=O)O)[C@@H]1CC2` [LAMBERTIC ACID], the outcome in the assay with PBMC [1], with PBMC [6], in the assay with PBMC [7], with PBMC [9], with PBMC [11] and with PBMC [12] was inactive. The Activity in the assay with PBMC [2] was under 7.8 pg/mL; in the assay with PBMC [3], under 7.8 pg/mL; with PBMC [4], 59.8 pg/mL; in the assay with PBMC [5], 1454.4 pg/mL; in the assay on PBMC [8], under 7.8 pg/mL; in the assay with PBMC [10], under 7.8 pg/mL.
On to `COc1c(O)cc(-c2oc3cc(O)cc(O)c3c(=O)c2O)cc1O` [MEARNSETIN], for which the outcome in the assay on PBMC [1], in the assay with PBMC [6], with PBMC [7], in the assay with PBMC [9], in the assay with PBMC [11] and in the assay with PBMC [12] was inactive. In addition, the Activity was under 7.8 pg/mL in the assay on PBMC [2]; 31.3 pg/mL with PBMC [3]; 783.6 pg/mL in the assay on PBMC [4]; 203.4 pg/mL with PBMC [5]; 14.3 pg/mL with PBMC [8]; under 7.8 pg/mL in the assay on PBMC [10].
As for `CC(=O)O[C@@H]1[C@@H]2[C@@H](OC(C)=O)[C@@]34O[C@@]2(C)COC(=O)c2cccnc2C(C)C(C)C(=O)O[C@@H]([C@H](O)[C@H](OC(C)=O)[C@@]3(COC(=O)c2ccccc2)[C@@H]1OC(C)=O)[C@]4(C)O` (stereo not given in full), the outcome in the assay on PBMC [1], with PBMC [6], with PBMC [7], in the assay on PBMC [9], with PBMC [11] and in the assay on PBMC [12] was inactive. Besides, the Activity was under 7.8 pg/mL with PBMC [2]; under 7.8 pg/mL in the assay with PBMC [3]; 136.1 pg/mL with PBMC [4]; 110.1 pg/mL with PBMC [5]; under 7.8 pg/mL in the assay with PBMC [8]; under 7.8 pg/mL in the assay with PBMC [10].
As for `COc1c(O)cc([C@H]2Oc3c(c(O)cc(O)c3[C@H]3c4c(O)cc(O)cc4O[C@H](c4ccc(O)cc4)[C@@H]3O)C[C@H]2O)cc1O` [OURATEAPROANTHOCYANIDIN A], the outcome in the assay with PBMC [1], with PBMC [6], in the assay on PBMC [7], in the assay on PBMC [9], in the assay on PBMC [11] and in the assay with PBMC [12] was inactive. In addition, the Activity is under 7.8 pg/mL in the assay with PBMC [2]; under 7.8 pg/mL with PBMC [3]; 28.1 pg/mL in the assay on PBMC [4]; 174.4 pg/mL in the assay on PBMC [5]; under 7.8 pg/mL in the assay with PBMC [8]; under 7.8 pg/mL in the assay on PBMC [10].
As to `C[C@H]1[C@H](C)CC[C@]2(CO)CC[C@]3(C)C(=CC[C@@H]4[C@@]5(C)CC[C@H](OC(=O)/C=C/c6ccc(O)c(O)c6)C(C)(C)[C@@H]5CC[C@]43C)[C@H]12`, the outcome in the assay on PBMC [1], with PBMC [6], with PBMC [7], in the assay on PBMC [9], in the assay with PBMC [11] and with PBMC [12] was inactive. Also, the Activity in the assay with PBMC [2] is under 7.8 pg/mL; with PBMC [3], under 7.8 pg/mL; in the assay with PBMC [4] it was 28.5 pg/mL; with PBMC [5], 607.1 pg/mL; in the assay on PBMC [8], under 7.8 pg/mL; with PBMC [10] it was 27.9 pg/mL.
Regarding `C[C@@H]1[C@H]2C3=CC[C@@H]4[C@@]5(C)CC[C@@H](O)C(C)(C)[C@@H]5CC[C@@]4(C)[C@]3(C)CC[C@@]2(C)[C@@H](O)C[C@H]1C(=O)O` [TRIPTOCALLIC ACID A], the result with PBMC [1], with PBMC [6], with PBMC [7], in the assay with PBMC [9], in the assay with PBMC [11] and in the assay with PBMC [12] was inactive. In addition, the Activity is under 7.8 pg/mL in the assay with PBMC [2]; under 7.8 pg/mL in the assay with PBMC [3]; 705.7 pg/mL in the assay on PBMC [4]; 10.6 pg/mL in the assay on PBMC [5]; under 7.8 pg/mL in the assay with PBMC [8]; under 7.8 pg/mL in the assay with PBMC [10].
